# Beta apoptosis – inhibitors of cytokine-induced beta cell apoptosis, primary screen, luminescence | AID 435005, 2010 | actives 0.8% (n = 300,000) | INS-1E cytokine-induced death, ATP luminescence, 48 h; percent of positive-control rescue, neutral wells zero | protection from apoptosis, % (test concentration not listed);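 active = Every replicate reaches about 75%, or at least half do and their mean reaches it too, limit read from the data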;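 note: 0% = cytokine-treated negative control wells and 100% = positive control rescue; higher means more ATP so stronger rescue from cytokine killing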
# CSC inhib – cancer stem cell viability inhibitors, primary screen, luminescence; inhibition, % at 7.5 µM; cancer stem cell-like cells viability; actives 1.1% (n = 300,000); in the data active = inhibition above about 75%; tested in HMLE shEcad cells
# NR3A LBD binder – binders of NR3A ligand-binding domain, primary screen, biophysical, differential scanning fluorimetry, uHTS; actives 2.5% (n = 340,000); Glutamate receptor ionotropic, NMDA 3A (GRIN3A) ligand-binding domain; Tm shift relative to glycine control, % at 25 µM; NR3A LBD differential scanning fluorimetry, Tm shift; 0% = protein alone, 100% = glycine-bound protein;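 active = melting temperature shift of at least 10% of the positive control shift, at one fixed dose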
# PREPL inhibitor – PREPL enzyme inhibitors, primary screen, biochemical, fluorescence polarization. Prolyl endopeptidase-like (Homo sapiens), Q4J6C6. recombinant PREPL, fluorescence polarization activity-based probe. inhibition, % at 5.96 µM. actives 0.68% (n = 320,000). AID 2751, 2010; in the data active = inhibition above about 43%;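 note: 0% = enzyme with DMSO and 100% = wells lacking enzyme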
# Target sequence (Q4J6C6 whole entry, looked up): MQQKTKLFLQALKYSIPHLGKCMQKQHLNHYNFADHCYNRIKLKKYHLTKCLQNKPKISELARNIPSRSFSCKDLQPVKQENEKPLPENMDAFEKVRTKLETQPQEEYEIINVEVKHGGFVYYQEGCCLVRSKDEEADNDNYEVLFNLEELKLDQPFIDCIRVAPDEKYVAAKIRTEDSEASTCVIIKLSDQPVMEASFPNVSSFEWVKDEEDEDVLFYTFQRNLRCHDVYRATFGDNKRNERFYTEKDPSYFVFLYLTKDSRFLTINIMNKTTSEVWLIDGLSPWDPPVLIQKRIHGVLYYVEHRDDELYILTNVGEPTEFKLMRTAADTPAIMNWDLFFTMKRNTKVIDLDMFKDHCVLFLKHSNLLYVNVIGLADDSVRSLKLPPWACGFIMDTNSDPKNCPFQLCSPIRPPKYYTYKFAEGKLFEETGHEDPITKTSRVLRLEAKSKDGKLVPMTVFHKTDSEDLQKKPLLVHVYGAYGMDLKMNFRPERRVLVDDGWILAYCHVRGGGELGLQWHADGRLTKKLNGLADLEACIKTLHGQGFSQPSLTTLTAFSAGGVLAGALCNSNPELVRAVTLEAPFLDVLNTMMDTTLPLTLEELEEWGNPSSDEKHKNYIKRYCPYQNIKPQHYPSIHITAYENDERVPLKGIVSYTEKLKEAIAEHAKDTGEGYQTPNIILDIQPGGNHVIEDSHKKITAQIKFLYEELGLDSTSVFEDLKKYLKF
# CHOP inhibitor – inhibitors of CHOP promoter induction, primary screen, cell-based, unfolded protein response, luciferase reporter. CHO-K1 CHOP-promoter luciferase, tunicamycin-induced, 15-18 h. actives 3.8% (n = 220,000). inhibition, % at 10 µM;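 active = compounds that reduced the stress-induced luciferase reporter signal by more than about 70% of percent inhibition, limit read from the data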;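 note: 0% = tunicamycin plus vehicle and 100% = wells without tunicamycin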
# T cruzi repl – inhibitors of intracellular T. cruzi growth, primary screen, luminescence, NIH3T3 host cells. T. cruzi beta-gal in NIH3T3, 90 h. inhibition, % (no concentration beside the values). actives 1.4% (n = 300,000);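 active = mean inhibition across valid replicates above about 55%, limit read from the data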;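 note: signal also drops with host cell toxicity which is not excluded here; 0% = plate median of DMSO wells and 100% = zero luminescence signal; higher percent means less beta-gal luminescence so fewer parasites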
#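 Assay system: NIH/3T3 host cells with β-galactosidase reporter T. cruzi; input: 5,000 host fibroblasts per well; compound: single 50 nL compound addition per well in DMSO; timing: ≥90 h infection period, 3 h prior cell attachment; measured by: GalScreen β-gal luminescence, detergent lysis, 60 min; evaluation: percent inhibition of parasite-derived β-gal signal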
# An asterisk follows results filed as active; / = not tested or not shown. Only some compounds are listed: those with a hit (about 6.7% of all), similar ones and a draw of the others.
SMILES,Beta apoptosis,CSC inhib,NR3A LBD binder,PREPL inhibitor,CHOP inhibitor,T cruzi repl
CCNc1ccc(Br)cc(C(=O)/C=C/c2ccccc2Cl)c1=O,-1,-18,-3,14,/,-25
CN(C)S(=O)(=O)c1cccc(NC(=O)CSc2cccc3cccnc23)c1,/,84*,1,18,/,60*
O=C(c1ccc(=O)[nH]n1)N1CCN(S(=O)(=O)c2ccc(C(F)(F)F)cc2)CC1,-2,/,1,3,/,/
N#C/C(=C\c1cccs1)C(=O)c1ccccc1,3,-6,14*,-16,-18,-17
CC1(C)CC(=O)c2cc(C(=O)O)c(=O)n(-c3ccccc3)c2C1,0,14,0,17,21,-1
CCCCNc1c(-c2cccc(SC(C)CC)c2)nc2ccc(Cl)cn12 (configuration not stated),4,63,-16,22,/,/
CCC(CO)Oc1cc(NCc2ccc(C)cc2)c2ncn(C(C)C)c2c1 (configuration not stated),-5,6,-1,40,/,/
O=C(NCCc1c[nH]c2ccccc12)c1ccc2c(c1)OCO2,3,-1,22*,-11,/,-8
CCCCCCn1c(=O)[nH]c2nc3cc(N)c(C)cc3nc2c1=O,/,/,-2,/,101*,/
CCc1ccc(C(=O)NNC(=O)c2cccc(N3C(=O)CCC3=O)c2)cc1,/,-13,0,1,/,-2
Cc1ccc(NC(=O)NC2CCCCCCC2)cc1C,-4,-9,-4,/,/,/
O=[N+]([O-])c1ccc(N2CCN(CCOc3nonc3-c3ccccc3)CC2)c(Cl)c1,119*,8,-4,-40,38,28
O=C(O)c1ccccc1NS(=O)(=O)c1ccc(N/N=C/c2cccc(O)c2O)c([N+](=O)[O-])c1,/,/,32*,/,/,/
C/C(=N\NC(=O)C1CC1)c1cccc(NC(=O)c2cccc(Cl)c2)c1,0,1,/,-11,-27,-29
CCOC(=O)c1c(NC(=O)c2ccc(Cl)cc2)csc1C,2,8,18*,2,38,9
CC(Sc1ccc(S(=O)(=O)N(C)C)cn1)C(=O)NC1CCCC1 (configuration not stated),-4,-14,1,-2,/,/
O=C(O)C1C2CC(C(Br)C2Br)C1C(=O)O (configuration not stated),/,/,2,/,/,/
CCCOc1cccc(-c2cc(C(=O)NNC(=S)NCC)c3ccccc3n2)c1,28,-1,14*,7,56,8
CC(C)c1ccc(NC2CCCN(C(=O)c3cccs3)C2)cc1 (configuration not stated),0,21,-2,7,/,15
Cc1ccc(C(=O)/C=C/C(=O)c2ccc(C)cc2)cc1,0,64,-2,-12,106*,20
CSc1ccccc1NC(=O)CN(Cc1ccc(Cl)cc1)S(C)(=O)=O,0,-5,-1,-7,77*,22
O=C(NCCc1ccc(Cl)cc1)Nc1ccc(Cl)cc1,-8,-1,20*,-3,-12,31
CN1CCN(Cn2cc(/C=C/C(=O)c3ccccc3)c3ccccc32)CC1,-3,18,26*,21,-30,16
CC(=O)Nc1ccc(C(=O)N/N=C/c2cccnc2)cc1,-3,-4,0,1,18,-2
O=C(Nc1cccc(Cl)c1)Nc1cnccn1,3,-1,-28,-11,/,11
SMILES,Beta apoptosis,CSC inhib,NR3A LBD binder,PREPL inhibitor,CHOP inhibitor,T cruzi repl
CCOc1cc(C=O)ccc1OCCCN1C(=O)NC(C)(C)C1=O,-17,/,1,1,-15,-16
CC(C)(C)c1ccc(Oc2ccc(N)cn2)cc1,-1,42,0,3,88*,-1
COc1ccc(/C=N/Nc2cc(C)nc(-n3nc(C)cc3C)n2)c(OC)c1,82*,7,-16,19,65,37
O=c1[nH]c(SCCOc2ccccc2)nc2ccccc12,8,8,-1,2,77*,5
COC(=O)Cc1c[nH]c2cccc(OCC(O)CN(Cc3ccc([N+](=O)[O-])cc3)C(C)(C)C)c12 (configuration not stated),/,0,-3,14,51,65*
CCOc1ccc2oc(C(=O)N(CCOC)c3c(N)n(CC(C)C)c(=O)[nH]c3=O)c(C)c2c1,-4,/,-1,7,/,/
CNC(=O)c1ccc(S(=O)(=O)c2ccc(Cl)cc2)c(NC(C)=O)c1,/,/,2,-6,/,5
O=C1c2cc(Br)ccc2N(Cc2ccc(Br)cc2)S(=O)(=O)C1c1cc(Cl)c(Cl)cc1[N+](=O)[O-] (configuration not stated),9,108*,-3,22,/,/
Cc1ccc(S(=O)(=O)N2CCCCC2)c2nsnc12,0,/,0,11,/,-7
Cc1csc2ncnc(N3CCN(S(=O)(=O)c4cccc(C(F)(F)F)c4)CC3)c12,95*,3,-6,-5,/,1
c1ccc(Nc2nc(-c3cccnc3)cs2)nc1,-12,1,34*,-1,-14,30
O=C(c1ccc(Cl)c(S(=O)(=O)NCc2cccnc2)c1)N1CCCC1,/,/,-3,16,/,/
CCc1nn2cc(C(=O)c3cc(Cl)ccc3O)cnc2c1-c1ccc(F)cc1,4,7,27*,18,28,2
CCOc1ccc(C(=O)O/N=C(\N)c2ccccn2)cc1,-5,-19,-16,/,/,-18
O=c1ccc(-c2ccccc2)nn1Cc1ccc(F)cc1,-14,-3,0,-11,/,-1
CCOc1ccccc1OCCCCCc1c(C)n[nH]c1C,2,-15,4,-4,40,-13
Cc1nnc(Sc2cc(C(=O)NCCCN(C)Cc3ccccc3)c3ccccc3n2)s1,/,-10,-7,-56,9,64*
Cc1cc(C)nc(N/N=C/c2cccc(Cl)c2)n1,-1,-9,-1,-5,-13,-1
C(=N\N=C\c1ccccn1)/c1ccccn1,-4,-4,0,-2,/,-11
O=C1c2cccc3cccc(c23)C(=O)N1CCN1CCN(CC(O)COCc2ccc(Cl)cc2)CC1 (configuration not stated),-1,82*,-3,-2,67,12
O=C(O[C@@H]1OC2COC(=O)c3cc(O)c(O)c(O)c3-c3c(cc(O)c(O)c3O)C(=O)O[C@@H]([C@H]1O)[C@@H]2O)c1cc(O)c(O)c(O)c1,1,4,-17,54*,-10,9

# Screens: PubChem BioAssay, several laboratories
